Legend:
Assay type in all cases: functional
NCI-H460 = experiment: Cytotoxicity against human NCI-H460 cells assessed as cell growth at 10^-6 M after 48 hrs by SRB assay; settings: NCI-H460, 48 h, read-out: Activity
OVCAR-4 [1] = experiment: Cytotoxicity against human OVCAR4 cells assessed as cell growth at 10^-8 M after 48 hrs by SRB assay; settings: OVCAR-4, 48 h, read-out: Activity
CAKI-1 = experiment: Cytotoxicity against human Caki1 cells assessed as cell growth at 10^-8 M after 48 hrs by SRB assay; settings: CAKI-1, 48 h, read-out: Activity
Outline: (§1)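 NCI-60 screen: lines kept in RPMI 1640 with 5% FBS, seeded at 5000–40,000 cells/well by doubling time, preincubated 24 h at 37 °C in 5% CO2. Time-zero plates TCA-fixed at drug addition. DMSO stocks diluted in medium, 48 h exposure. Fixation in cold TCA (final 10% adherent, 16% suspension), 0.4% SRB stain, solubilised in 10 mM Tris base, A515. Percent growth computed against control and time-zero.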

SNB-75 = experiment: Cytotoxicity against human SNB75 cells assessed as cell growth at 10^-7 M after 48 hrs by SRB assay; settings: SNB-75, 48 h, read-out: Activity
[2] = Cytotoxicity against human NCI-ADR-RES cells assessed as cell growth at 10^-5 M after 48 hrs by SRB assay; settings: read-out: Activity
U-251 [3] = experiment: Cytotoxicity against human U251 cells assessed as cell growth at 10^-4 M after 48 hrs by SRB assay; settings: U-251, 48 h, read-out: Activity
SF-295 = experiment: Cytotoxicity against human SF295 cells assessed as cell growth at 10^-6 M after 48 hrs by SRB assay; settings: SF-295, 48 h, read-out: Activity
SF-539 [4] = experiment: Cytotoxicity against human SF539 cells assessed as cell growth at 10^-7 M after 48 hrs by SRB assay; settings: SF-539, 48 h, read-out: Activity
IGROV-1 [5] = experiment: Growth inhibition of human IGROV1 cells after 48 hrs by SRB assay; settings: IGROV-1, 48 h; for CC50: read-out: LC50 (the source's name)
Outline: (§2)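 Adherent NCI-60 lines grown in RPMI 1640 with 5% FBS, seeded at 5000–40,000 cells/well, and preincubated 24 h at 37 °C, 5% CO2. Compound, stocked in DMSO, given either once at 10^-5 M or at five 10-fold dilutions for 48 h. Cells fixed with cold TCA (final 10%), stained with 0.4% SRB, and read at 515 nm. GI50 taken as 50% reduction in net protein increase versus time-zero and control plates.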

HOP-62 = experiment: Cytotoxicity against human HOP62 cells assessed as cell growth at 10^-5 M after 48 hrs by SRB assay; settings: HOP-62, 48 h, read-out: Activity
Outline: (§3)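 NCI-60 five-dose screen. Cells were grown in RPMI 1640 with 5% FBS and seeded at 5000–40,000 cells/well according to doubling time. They were pre-incubated 24 h at 37 °C in 5% CO₂, and time-zero (Tz) plates were TCA-fixed at drug addition. Five 10-fold dilutions of DMSO stock were applied for 48 h. Read-out was SRB staining, 515 nm absorbance, with percent growth calculated versus Tz and untreated control.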

[6] = Growth inhibition of human Hs 578T cells after 48 hrs by SRB assay; outline: as §2
A498 = experiment: Cytotoxicity against human A498 cells assessed as cell growth at 10^-8 M after 48 hrs by SRB assay; settings: A498, 48 h, read-out: Activity; outline: as §1
SF-268 [7] = experiment: Cytotoxicity against human SF268 cells assessed as cell growth at 10^-7 M after 48 hrs by SRB assay; settings: SF-268, 48 h, read-out: Activity
OVCAR-4 [8] = experiment: Cytotoxicity against human OVCAR4 cells assessed as cell growth at 10^-4 M after 48 hrs by SRB assay; settings: OVCAR-4, 48 h, read-out: Activity
RXF 393 [9] = experiment: Cytotoxicity against human RXF393 cells assessed as cell growth at 10^-5 M after 48 hrs by SRB assay; settings: RXF 393, 48 h, read-out: Activity
OVCAR-4 [10] = experiment: Cytotoxicity against human OVCAR4 cells assessed as cell growth at 10^-6 M after 48 hrs by SRB assay; settings: OVCAR-4, 48 h, read-out: Activity
U-251 [11] = experiment: Cytotoxicity against human U251 cells assessed as cell growth at 10^-8 M after 48 hrs by SRB assay; settings: U-251, 48 h, read-out: Activity
SR [12] = experiment: Growth inhibition of human SR cells after 48 hrs by SRB assay
SF-539 [13] = experiment: Growth inhibition of human SF539 cells after 48 hrs by SRB assay; settings: SF-539, 48 h; outline: as §2
SR [14] = experiment: Cytotoxicity against human SR cells assessed as cell growth at 10^-6 M after 48 hrs by SRB assay; settings: read-out: Activity
[15] = Cytotoxicity against human Hs 578T cells assessed as cell growth at 10^-7 M after 48 hrs by SRB assay; settings: read-out: Activity; outline: as §3
IGROV-1 [16] = experiment: Cytotoxicity against human IGROV1 cells assessed as cell growth at 10^-7 M after 48 hrs by SRB assay; settings: IGROV-1, 48 h, read-out: Activity
TK-10 = experiment: Cytotoxicity against human TK10 cells assessed as cell growth at 10^-5 M after 48 hrs by SRB assay; settings: TK-10, 48 h, read-out: Activity
T47D = experiment: Growth inhibition of human T47D cells after 48 hrs by SRB assay; settings: for CC50: read-out: LC50 (the source's name); outline: as §2
M14 = experiment: Cytotoxicity against human M14 cells assessed as cell growth at 10^-4 M after 48 hrs by SRB assay; settings: M14, 48 h, read-out: Activity
EKVX = experiment: Cytotoxicity against human EKVX cells assessed as cell growth at 10^-6 M after 48 hrs by SRB assay; settings: read-out: Activity; outline: as §1
HCC 2998 = experiment: Cytotoxicity against human HCC2998 cells assessed as cell growth at 10^-6 M after 48 hrs by SRB assay; settings: HCC 2998, 48 h, read-out: Activity; outline: as §3
ACHN = experiment: Cytotoxicity against human ACHN cells assessed as cell growth at 10^-5 M after 48 hrs by SRB assay; settings: read-out: Activity; outline: as §1
MDA-MB-468 = experiment: Cytotoxicity against human MDA-MB-468 cells assessed as cell growth at 10^-8 M after 48 hrs by SRB assay; settings: MDA-MB-468, 48 h, read-out: Activity
SF-268 [17] = experiment: Cytotoxicity against human SF268 cells assessed as cell growth at 10^-8 M after 48 hrs by SRB assay; settings: SF-268, 48 h, read-out: Activity
RXF 393 [18] = experiment: Growth inhibition of human RXF393 cells after 48 hrs by SRB assay; settings: RXF 393, 48 h; outline: as §2
LOX IMVI = experiment: Growth inhibition of human LOXIMVI cells after 48 hrs by SRB assay; outline: as §2

COc1ccc(-c2nn3cc(-c4cccc(N)c4)nc3s2)cc1
growth at 1 µM (NCI-H460): 76% | growth at 0.01 µM (OVCAR-4 [1]): 92% | growth at 0.01 µM (CAKI-1): 86% | growth at 0.1 µM (SNB-75): 74% | growth at 10 µM [2]: 31% | growth at 100 µM (U-251 [3]): -17% | growth at 1 µM (SF-295): 72% | growth at 0.1 µM (SF-539 [4]): 100% | GI50 (IGROV-1 [5]): 2.65 µM | TGI (IGROV-1 [5]): 34.4 µM | CC50 (IGROV-1 [5]): > 100 µM | growth at 10 µM (HOP-62): 15% | GI50 [6]: 2.33 µM | LC50 (concentration killing 50% of starting cells) [6]: > 100 µM | TGI [6]: 23.3 µM | growth at 0.01 µM (A498): 87% | growth at 0.1 µM (SF-268 [7]): 101% | growth at 100 µM (OVCAR-4 [8]): -34% | growth at 10 µM (RXF 393 [9]): -31% | growth at 1 µM (OVCAR-4 [10]): 60% | growth at 0.01 µM (U-251 [11]): 106% | GI50 (SR [12]): 3.27 µM | LC50 (SR [12]): > 100 µM | TGI (SR [12]): > 100 µM | GI50 (SF-539 [13]): 2.51 µM | LC50 (SF-539 [13]): 48 µM | TGI (SF-539 [13]): 7.83 µM | growth at 1 µM (SR [14]): 81% | growth at 0.1 µM [15]: 84% | growth at 0.1 µM (IGROV-1 [16]): 93% | growth at 10 µM (TK-10): 41% | GI50 (T47D): 1.37 µM | TGI (T47D): 21.2 µM | CC50 (T47D): > 100 µM | growth at 100 µM (M14): -54% | growth at 1 µM (EKVX): 50% | growth at 1 µM (HCC 2998): 84% | growth at 10 µM (ACHN): 27% | growth at 0.01 µM (MDA-MB-468): 94% | growth at 0.01 µM (SF-268 [17]): 100% | GI50 (RXF 393 [18]): 1.38 µM | LC50 (RXF 393 [18]): 20.9 µM | TGI (RXF 393 [18]): 4.66 µM | GI50 (LOX IMVI): 3.38 µM | LC50 (lethal concentration, 50% net cell kill) (LOX IMVI): > 100 µM | TGI (LOX IMVI): 29.5 µM

COc1ccc(-c2nn3cc(-c4ccc(O)cc4O)nc3s2)cc1
growth at 1 µM (NCI-H460): 75% | growth at 0.01 µM (OVCAR-4 [1]): 95% | growth at 0.01 µM (CAKI-1): 95% | growth at 0.1 µM (SNB-75): 68% | growth at 10 µM [2]: 15% | growth at 100 µM (U-251 [3]): -46% | growth at 1 µM (SF-295): 74% | growth at 0.1 µM (SF-539 [4]): 101% | GI50 (IGROV-1 [5]): 2.23 µM | TGI (IGROV-1 [5]): 37.4 µM | CC50 (IGROV-1 [5]): > 100 µM | growth at 10 µM (HOP-62): -33% | GI50 [6]: 1.92 µM | LC50 (concentration killing 50% of starting cells) [6]: > 100 µM | TGI [6]: 9.27 µM | growth at 0.01 µM (A498): 82% | growth at 0.1 µM (SF-268 [7]): 96% | growth at 100 µM (OVCAR-4 [8]): -22% | growth at 10 µM (RXF 393 [9]): -83% | growth at 1 µM (OVCAR-4 [10]): 68% | growth at 0.01 µM (U-251 [11]): 97% | GI50 (SR [12]): 2.17 µM | LC50 (SR [12]): > 100 µM | TGI (SR [12]): 14 µM | GI50 (SF-539 [13]): 1.83 µM | TGI (SF-539 [13]): 3.47 µM | growth at 1 µM (SR [14]): 72% | growth at 0.1 µM [15]: 93% | growth at 0.1 µM (IGROV-1 [16]): 94% | growth at 10 µM (TK-10): 7% | GI50 (T47D): 1.63 µM | TGI (T47D): 5.15 µM | CC50 (T47D): > 100 µM | growth at 100 µM (M14): -49% | growth at 1 µM (EKVX): 65% | growth at 1 µM (HCC 2998): 78% | growth at 10 µM (ACHN): 9% | growth at 0.01 µM (MDA-MB-468): 96% | growth at 0.01 µM (SF-268 [17]): 97% | GI50 (RXF 393 [18]): 1.09 µM | LC50 (RXF 393 [18]): 5.74 µM | TGI (RXF 393 [18]): 2.5 µM | GI50 (LOX IMVI): 2.58 µM | LC50 (lethal concentration, 50% net cell kill) (LOX IMVI): > 100 µM | TGI (LOX IMVI): 31.4 µM

From ChEMBL document CHEMBL2146441, “2,6-Disubstituted imidazo[2,1-b][1,3,4]thiadiazoles: search for anticancer agents” (2012)
